In ChEMBL document CHEMBL1129041, “Design of orally active dual inhibitors of neutral endopeptidase and angiotensin-converting enzyme with long duration of action” (J Med Chem, 1996):
pIC50: −log10 of the molar value.

Tests used:
Neprilysin = biological target: T1, Neprilysin (Oryctolagus cuniculus, UniProt P08049); assay: In vitro inhibition of neutral endopeptidase
T1 sequence (P08049 whole entry): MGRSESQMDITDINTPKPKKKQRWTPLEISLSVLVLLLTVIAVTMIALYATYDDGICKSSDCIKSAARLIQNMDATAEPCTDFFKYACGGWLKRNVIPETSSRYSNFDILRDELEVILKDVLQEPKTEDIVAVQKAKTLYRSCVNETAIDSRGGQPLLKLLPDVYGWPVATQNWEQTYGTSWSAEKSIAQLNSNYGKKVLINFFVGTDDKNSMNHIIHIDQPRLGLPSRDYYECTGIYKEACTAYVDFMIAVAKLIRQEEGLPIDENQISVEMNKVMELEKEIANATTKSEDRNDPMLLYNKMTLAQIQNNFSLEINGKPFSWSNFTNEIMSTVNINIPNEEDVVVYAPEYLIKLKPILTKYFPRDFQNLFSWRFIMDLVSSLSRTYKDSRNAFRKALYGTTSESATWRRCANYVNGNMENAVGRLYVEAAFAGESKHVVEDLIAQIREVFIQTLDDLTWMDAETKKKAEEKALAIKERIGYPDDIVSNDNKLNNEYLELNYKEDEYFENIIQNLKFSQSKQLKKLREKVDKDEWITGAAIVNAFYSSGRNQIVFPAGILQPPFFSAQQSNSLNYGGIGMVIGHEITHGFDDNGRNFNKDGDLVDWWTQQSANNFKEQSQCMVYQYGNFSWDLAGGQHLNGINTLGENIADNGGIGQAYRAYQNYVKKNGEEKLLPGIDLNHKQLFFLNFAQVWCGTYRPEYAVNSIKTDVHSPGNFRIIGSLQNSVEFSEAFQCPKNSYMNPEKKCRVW
Method in brief: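 NEP purified from rabbit kidney, 1 pmol/100 µL final, preincubated 15 min at 25 °C with increasing inhibitor concentrations in 50 mM Tris-HCl pH 7.4. Substrate [3H]-D-Ala2-Leu-enkephalin at 20 nM final, 30 min; stopped with 0.5 M HCl. [3H]Tyr-D-Ala-Gly separated on polystyrene beads and counted by scintillation. IC50 is the mean ± SEM of three independent experiments run in triplicate.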

[1] = biological target: T2, Neprilysin (Mus musculus) (UniProt Q61391); assay: In vivo percent inhibition activity against kidney Neutral endopeptidase 2 hr after oral administration of a dose of 2.6 x 10e-5 mol/kg; assay type: functional, organism-based
T2 sequence (whole entry): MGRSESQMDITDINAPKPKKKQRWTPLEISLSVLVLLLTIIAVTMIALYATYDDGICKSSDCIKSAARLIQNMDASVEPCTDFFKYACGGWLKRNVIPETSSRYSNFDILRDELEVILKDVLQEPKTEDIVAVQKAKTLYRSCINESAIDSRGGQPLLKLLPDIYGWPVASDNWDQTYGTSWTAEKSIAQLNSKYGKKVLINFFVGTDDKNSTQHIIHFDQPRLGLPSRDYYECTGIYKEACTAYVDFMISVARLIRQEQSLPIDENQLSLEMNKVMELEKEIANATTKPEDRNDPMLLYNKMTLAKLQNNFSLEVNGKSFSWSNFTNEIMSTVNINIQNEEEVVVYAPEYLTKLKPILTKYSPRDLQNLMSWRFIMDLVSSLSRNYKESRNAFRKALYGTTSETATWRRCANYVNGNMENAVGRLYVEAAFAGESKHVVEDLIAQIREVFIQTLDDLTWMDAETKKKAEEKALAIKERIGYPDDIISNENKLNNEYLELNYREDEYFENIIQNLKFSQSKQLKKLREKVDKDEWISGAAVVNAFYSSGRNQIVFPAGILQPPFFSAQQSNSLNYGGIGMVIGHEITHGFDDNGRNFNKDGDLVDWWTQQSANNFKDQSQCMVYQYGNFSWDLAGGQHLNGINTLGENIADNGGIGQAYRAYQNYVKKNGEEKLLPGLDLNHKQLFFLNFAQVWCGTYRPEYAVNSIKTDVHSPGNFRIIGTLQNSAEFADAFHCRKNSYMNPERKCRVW
Method in brief: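 Mice given a single oral dose in 10% ethanol/10% cremophor/80% water; kidneys taken 2 h later and homogenized at 4 °C in 50 mM Tris-HCl pH 7.4. Membrane fraction (100000g) preincubated 5 min at 25 °C with bestatin and captopril, then incubated 10 min with [3H]-D-Ala2-Leu-enkephalin (2 × 10^-8 M). [3H]Tyr-D-Ala-Gly counted; blanks contained 10^-5 M retrothiorphan.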

Compound	pIC50 (Neprilysin)	inhibition [1] [%]
Cc1ccc([C@H]2CC[C@@H](C(=O)O)N2C(=O)CNC(=O)[C@@H](S)Cc2ccccc2)cc1	7.90	34
O=C(NCC(=O)N1[C@@H](c2cccc(O)c2)CC[C@H]1C(=O)O)[C@@H](S)Cc1ccc(O)cc1	8.80	72
O=C(NCC(=O)N1[C@@H](c2ccccc2O)CC[C@H]1C(=O)O)[C@@H](S)Cc1ccc(O)cc1	8.46	69

The remaining lines, values ahead:

pIC50 (Neprilysin)	inhibition [1] [%]	Compound
8.80	75	O=C(NCC(=O)N1[C@@H](c2ccccc2)CC[C@H]1C(=O)O)[C@@H](S)Cc1ccccc1
8.26	3	Cc1ccc([C@H]2CC[C@@H](C(=O)O)N2C(=O)CNC(=O)[C@@H](S)Cc2ccc(O)cc2)cc1
8.57		Cc1ccccc1C1CC[C@@H](C(=O)O)N1C(=O)CNC(=O)[C@@H](S)Cc1ccc(O)cc1 (single isomer, unassigned)
8.28	37	Cc1ccccc1[C@H]1CC[C@@H](C(=O)O)N1C(=O)CNC(=O)[C@@H](S)Cc1ccccc1
